Values after ≈ are worked out from the molar mass of the structure shown. Each block holds one compound with its values, some of them ahead of it.
How the values were obtained:
ALS = ALS patients; ref v; cited from earlier work
Microsomal stability [1] = type: in vitro ADME; conditions: mouse, liver microsomes
Procedure, shortened: (§1)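 Test compound at 5 μM, in duplicate, with liver microsomes (0.275 mg/mL protein) in 100 mM potassium phosphate, 3 mM MgCl2, 2 mM NADPH, pH 7.4, at 37 °C; a parallel control omits NADPH. Aliquots at 15 sec to 60 min quenched in acidified acetonitrile. Parent quantified by LC-MS/MS against haloperidol internal standard. k from 1/Y-weighted exponential fit; T1/2 = ln2/k.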

Mouse plasma stability = type: in vitro ADME
Procedure, shortened: (§2)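 Samples were taken at 15 s, 10, 20, 40 and 60 min and precipitated with acetonitrile containing haloperidol as internal standard, then analysed by LC-MS/MS for analyte/internal standard peak-area ratio. The plasma ratio was divided by the PBS ratio at the same time point.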

[2] = Aqueous solubility screen in PBS; type: physicochemical; conditions: PBS with 1% DMSO
PBS stability = type: physicochemical; conditions: 5 μM, 37 °C
Procedure, shortened: as §2

Microsomal stability [3] = type: in vitro ADME; conditions: human, liver microsomes, pH 7.4, CL’int, 37 °C, with NADPH
Procedure, shortened: as §1

[4] = tested on: mutant G93A SOD1 aggregation in PC12 cells; experiment: Mutant SOD1-induced cytotoxicity protection assay; type: cell-based; conditions: maximum cell viability in cytotoxicity protection assay

SMILES: Nc1nc2ccc(OC(F)(F)F)cc2s1 [Riluzole]
- prolongation of patient life (ALS): two to three

- CLint scaled at 5 μM (Microsomal stability [1]; pH 7.4, CL’int No NADPH, without NADPH): 61.2 mL/min/kg
- CLint scaled at 5 μM (Microsomal stability [1]; pH 7.4, CL’int, 5 μM, 37 °C, with NADPH): 292 mL/min/kg
- Recovery Plasma vs. PBS (Mouse plasma stability): 91%
- solubility at 1 h [2]: 16.4 µg/mL (≈ 56.7 µM)
- PBS Amount Remaining at 60 min (PBS stability): 100%
- CLint scaled at 5 μM (Microsomal stability [3]): 58.5 mL/min/kg
SMILES: Cc1cc(SCc2cc(=O)[nH][nH]2)c(Cl)cc1Cl [compound 1, 5-((2,4-Dichloro-5-methylphenylthio)methyl)-1H-pyrazol-3(2H)-one]

SMILES: C[C@@H]1C[C@H]2O[C@@H]2/C=C\C=C\C(=O)Cc2c(Cl)c(O)cc(O)c2C(=O)O1 [radicicol]
- efficacy (cell viability) [4]: 85%

Reference: PMC3014451 (Bioorganic & medicinal chemistry, 2010)
